Source: PubChem (Johns Hopkins Ion Channel Center)
KCNQ1 inh – human KCNQ1 channel inhibition. P51787. CHO-K1 KCNQ1, FluxOR thallium flux fluorescence; hits give high values. B-score at 10 µM. 1.3% of 310,000 active. AID 2642;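 active means compounds whose thallium flux B-score, printed positive for inhibition, exceeds three library SD while starting fluorescence stays within three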;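 further: channel opened by potassium depolarization with thallium stimulus after 20 min compound exposure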
KCNK3 block – human KCNK3 channel inhibition, primary screen; O14649; CHO-KCNK3 thallium flux, FluxOR fluorescence; hits give low values; B-score at 10 µM; 0.84% of 340,000 active; AID 602410;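 active means B-score under library mean minus 4 SD, starting fluorescence ratio at most library mean plus 5 SD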;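 further: more negative B-score means stronger inhibition of thallium flux through KCNK3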
Target sequence (O14649 whole entry, looked up): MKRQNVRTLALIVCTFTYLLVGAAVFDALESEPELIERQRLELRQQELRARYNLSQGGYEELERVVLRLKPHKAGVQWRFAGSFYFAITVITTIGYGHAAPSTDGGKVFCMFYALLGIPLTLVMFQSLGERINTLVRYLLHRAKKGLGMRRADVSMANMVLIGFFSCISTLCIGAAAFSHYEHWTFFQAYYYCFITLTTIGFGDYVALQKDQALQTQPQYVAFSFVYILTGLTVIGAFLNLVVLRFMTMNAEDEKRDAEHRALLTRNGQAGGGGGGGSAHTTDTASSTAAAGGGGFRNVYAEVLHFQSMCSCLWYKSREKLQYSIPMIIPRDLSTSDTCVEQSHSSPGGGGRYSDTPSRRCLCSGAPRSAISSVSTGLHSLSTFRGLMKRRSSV
KCNK9 inh – inhibitors of human KCNK9 two-pore domain potassium channel | Q9NPC2 | AID 488922 | B-score at 10 µM | 1.2% of 310,000 active | HEK293 KCNK9, FluxOR thallium flux fluorescence; hits give low values;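 active means ratio B-score over 3 SD below the library mean, with starting fluorescence within 5 SD of its mean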;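 further: negative B-score means less thallium flux so channel inhibition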
Kir21 block – inhibitors of mouse Kir2.1 inward-rectifier potassium channel | P35561 | HEK293-Kir2.1, FluxOR thallium flux fluorescence; hits give low values | B-score at 10 µM | 0.85% of 310,000 active | AID 1672;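 active means fluorescence ratio B-score at or below minus 3 SD of library scores, with starting-brightness B-score within 2 SD, cut at about -4.2 in these data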;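 further: channel flux triggered by added potassium and thallium sulfate stimulus; B-score of peak minus minimum fluorescence over baseline after thallium stimulus; more negative B-score means stronger Kir2.1 block with less thallium influx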
hERG protect – hERG (human) protection from proarrhythmic block. CHO-hERG, FluxOR thallium flux, dofetilide IC70 present. activation (rescue from dofetilide block), less the hit threshold, % at 10 µM. 0.51% of 310,000 active. Q12809;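 active means activation above the mean of controls blocked by dofetilide plus 5 SD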;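 further: thallium influx through hERG after potassium depolarization seen as dye fluorescence rise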
KCNQ1 act – human KCNQ1 channel potentiation or activation; P51787; CHO-K1 KCNQ1, thallium flux FluxOR fluorescence; hits give high values; B-score at 10 µM; 0.35% of 310,000 active; AID 2648;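 active means fluorescence ratio B-score, a plate-corrected score, at least three library SD, with initial intensity B-score within 5 SD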
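Test system: CHO-K1 cells stably expressing KCNQ1 / Medium: assay buffer / Also added: depolarizing K+/Tl+ stimulus, K2SO4 and Tl2SO4 each 12.5 mM in 5x stock / Incubation: 90 min dye loading and 20 min compound exposure, both at room temperature / Signal: thallium influx via FluxOR fluorescence, kinetic imaging / Evaluation: B score of baseline-normalized fluorescence ratio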
KCNK9 block conf – confirmation of human KCNK9 potassium channel inhibitors; HEK293 KCNK9 cells, FluxOR thallium flux fluorescence; 43% of 4,900 active; shares compounds with KCNK9 inh; inhibition, % at 10 µM;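 active means thallium signal inhibited by more than 5 SD of the compound-free buffer control wells, on both duplicate plates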;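 further: 0% = assay buffer control wells without compound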
Kir2-1 spec – selectivity of KCNK9 modulators against mouse Kir2.1; shares compounds with KCNK9 inh; Kir2.1 cells, FluxOR thallium flux fluorescence; inhibition, % at 10 µM; 4% of 4,900 active; AID 492993;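 active means thallium signal drop more than 5 SD beyond the mean of the no-compound control wells, seen in both duplicate plates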;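 further: signal is fluorescence rise after thallium addition divided by baseline fluorescence; plate controls were assay buffer only for no effect and full block by chlorpromazine control for full effect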
HEK293 Tl ctr – second counter-screen for KCNK9 modulators: effect in non-induced cells; shares compounds with KCNK9 inh; non-induced KCNK9-HEK293, FluxOR thallium flux; inhibition, % at 10 µM; 40% of 4,900 active;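 active means thallium signal drop beyond 5 SD of the untreated control mean, on both duplicate plates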;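 further: plate controls were buffer only IC0 wells for no effect and SID17386958 at its maximal inhibitory level for full effect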
* hit, by the source's call; i = inactive; x = not tested or not shown. The list is not random: actives were taken first. Their share in the collection is about 3.8%.

SMILES | KCNQ1 inh | KCNK3 block | KCNK9 inh | Kir21 block | hERG protect | KCNQ1 act | KCNK9 block conf | Kir2-1 spec | HEK293 Tl ctr
CS(=O)(=O)NCc1nnc(SCc2ccc(C(F)(F)F)cc2)o1 | i | i | i | -0.03 | -8.9 | i | x | x | x
CCCCNC(=O)CSc1nc(Cc2ccccc2)nc2ccccc12 | i | i | i | -3.48 | -5.9 | i | x | x | x
CCCCN(C)C(=O)c1cccc(OC2CCN(CC(C)(C)C)CC2)c1 | i | i | -11.7* | 0.01 | -3.5 | i | i | i | i
CCN1CCN(S(=O)(=O)CC2(C)C3CCC2(C)C(=O)C3Br)CC1 (centres undefined) | i | i | i | 0.02 | -12.4 | i | x | x | x
CCOc1ccc(NS(=O)(=O)c2ccc(C(=O)N3CCCC(C)C3)cc2)cc1 (centres undefined) | i | i | i | 0.76 | -13.7 | i | i | i | i
O=S(=O)(c1cccc2ccccc12)N1CCC2CC1c1cc(Cl)ccc12 (centres undefined) | x | i | x | x | x | x | x | x | x
Oc1c(C(Nc2nccs2)c2ccc(C(F)(F)F)cc2)ccc2cccnc12 (centres undefined) | i | i | i | 0.86 | -15.3 | i | i | i | i
CCCCC(CC)COC1(c2ccccc2)OC(=O)c2ccccc21 (centres undefined) | i | i | -17.7* | -0.12 | -6.2 | i | 76.5%* | i | 50.0%*
O=C(OCC(=O)N1CCc2ccccc21)c1c2c(nc3ccccc13)CCCC2 | i | i | -13.3* | -2.57 | -5.1 | i | 53.0%* | i | i
COc1ccc(OC)c(CCNC(=O)c2ccc3c(c2)N(Cc2ccc(F)cc2)CCS3)c1 | 7* | -10* | -11.4* | 0.59 | -10.8 | i | 69.0%* | i | 32.5%*
S=C(c1ccc(-c2cc(Cl)ccc2Cl)o1)N1CCCCC1 | i | i | -11.8* | -1.13 | -7.5 | i | 46.5%* | i | 41.5%*
N#Cc1c(N2CCN(C(=O)c3ccco3)CC2)nc(-c2ccccc2)c2c1CCCC2 | i | i | i | -0.92 | -29.4 | i | x | x | x
COc1ccc(C(=O)C2CCCN(Cc3cccc4c3OCO4)C2)cc1OC (centres undefined) | i | i | i | -0.02 | -2.1 | i | i | i | i
OCC1(Cc2cccc(Cl)c2)CCCN(Cc2sc(N3CCCC3)nc2Cl)C1 (centres undefined) | i | i | i | 0.04 | -11.7 | i | i | i | i
CC1C(=O)N2CCCc3cc(S(=O)(=O)Nc4ccccc4C(N)=O)cc1c32 (centres undefined) | i | i | i | 0.77 | -6.5 | i | x | x | x
CCOC(=O)C1=C(COC(=O)CNS(=O)(=O)c2ccc(NC(C)=O)cc2)NC(=O)NC1C (centres undefined) | x | i | x | x | x | x | x | x | x
COCCCN1CCN(C2Cc3ccccc3Sc3ccc(Cl)cc32)CC1 (centres undefined) | i | i | i | -2.26 | -25.5 | i | x | x | x
C(=N\Nc1nc(-c2ccccc2)cs1)/c1ccncc1 | i | i | i | -0.89 | -17.3 | i | x | x | x
Cc1ccc(S(=O)(=O)N2CCN=C2SCc2ccc(Cl)c(Cl)c2)cc1 | i | i | i | -0.55 | -1.7 | i | x | x | x
COc1ccc(C(=O)C2CCCN(C(=O)c3cccc(N(C)C)c3)C2)cc1OC (centres undefined) | i | i | i | 0.99 | -6.5 | i | i | i | i
C#CCNC(=O)C1=C[C@@H](c2cn(C(C)=O)c3ccccc23)C[C@@H](OCc2ccc(CO)cc2)O1 | i | i | i | -0.4 | -8.3 | i | x | x | x
COCCN1C(=O)/C(=C/c2ccc(Oc3ccc([N+](=O)[O-])cn3)c(OC)c2)SC1=Nc1ccccc1 | i | i | i | 1.63 | -7.2 | i | i | i | i
CN1CC(c2ccccc2)C2(SC(=S)N(Cc3ccco3)C2=O)C12C(=O)Nc1ccccc12 (centres undefined) | i | i | i | -1.62 | -2.8 | i | x | x | x
Cc1ccc(CSCC(=O)NCCc2ccccc2)cc1 | i | i | i | -0.81 | -9.4 | i | i | i | i
O=C(c1ccc(F)cc1Cl)N1CCN(S(=O)(=O)c2cccs2)CC1 | i | i | i | -0.06 | -12.0 | i | x | x | x
SMILES | KCNQ1 inh | KCNK3 block | KCNK9 inh | Kir21 block | hERG protect | KCNQ1 act | KCNK9 block conf | Kir2-1 spec | HEK293 Tl ctr
COc1ccc(CNC(=O)CN(C(=O)c2snc(C(N)=O)c2N)c2ccc(OC)c(OC)c2)cc1 | i | i | i | 0.34 | -8.2 | i | x | x | x
COC(=O)c1ccccc1NC(=O)C1CCN(C(=O)c2ccc(OC)cc2)CC1 | i | i | i | 0.69 | -7.4 | i | i | i | i
Cc1ccc(CNC(=O)COc2ccc(S(=O)(=O)N3CCOCC3)cc2)cc1 | i | i | i | 2.2 | -7.8 | i | x | x | x
COc1ccc(C(=O)C2CCCN(C(=O)c3ccc(F)cc3)C2)cc1OC (centres undefined) | i | i | i | 0.04 | -12.2 | i | x | x | x
C/C(=N/N1CCN(Cc2cccc3ccccc23)CC1)c1ccco1 | i | i | i | -0.41 | -13.2 | i | i | i | i
COc1ccccc1/C=C(/C#N)C(=O)O | i | i | i | 3.63 | -1.7 | i | x | x | x
CCOC(=O)c1nn(-c2ccccc2F)c(-c2ccccc2)c1C(=O)c1ccccc1 | i | i | -11.4* | -1.05 | -6.8 | i | 55.5%* | i | i
Cc1cc(Cl)ccc1C(=O)C1CCCN(C(=O)c2cccc(N3CCCC3=O)c2)C1 (centres undefined) | i | i | i | -2.34 | -8.8 | i | x | x | x
COCCCNC(=O)CC1C[C@H](C(=O)N2CCOCC2)[C@@]2(C)c3[nH]c4ccc(OC)cc4c3CCN2C1=O (some centres undefined) | x | i | x | x | x | x | x | x | x
COc1ccccc1/C=C/C=N/N1CCN(Cc2ccc(Cl)cc2)CC1 | i | i | i | 0.01 | -13.3 | i | i | i | i
Cc1nn(CCC(=O)O)c2nc(-c3cccnc3)cc(C(F)(F)F)c12 | i | i | i | -0.91 | -1.2 | i | x | x | x
COc1ccccc1NC(=O)c1ccc(NC(=O)CSc2ncn[nH]2)cc1 | i | i | i | 0.08 | -7.6 | i | x | x | x
Cn1nnnc1SCC(=O)Nc1cc(S(=O)(=O)N2CCCC2)ccc1Cl | i | i | i | 1.54 | -12.8 | i | x | x | x
O=C(c1ccc(C(F)(F)F)cc1)N1CCC(=O)N(C(COCc2ccccc2)Cc2ccccc2)CC1 (centres undefined) | i | i | i | -2 | -7.7 | i | x | x | x
CCn1c(COc2cccc(C)c2)nc2ccccc21 | i | i | i | -0.37 | -7.3 | i | x | x | x
